# Measurements collected from several papers.
# Lines come from different studies, so protocols differ.
# Effect on: cell growth or viability
Compound,cell line,technique,time,quantity,result
CN1CCN(c2nccc3nc(-c4ccc(F)c(F)c4)[nH]c23)CC1,CHO,,,CC50,> 50 µM
COc1ccc(S(=O)(=O)ON=C2C=C(C)C(=O)C(C)=C2)cc1,SH-SY5Y,,,CC50,0.19 µM
O=[N+]([O-])c1ccc(-c2nc3cccc(O)c3[nH]2)o1,CHO,resazurin,72 h,CC50,97 µM
CN1CCN(CC2CCN(c3nccc4[nH]c(-c5cc(F)cc(F)c5)nc34)CC2)CC1,CHO,,,CC50,24 µM
CC(Oc1ccc(F)cc1Cl)C(=O)NCc1ccc2c(c1)OCO2 (centres unmarked),CHO,LDH,,CC50,> 100 µM
O=C(Cn1cnc2ccccc21)NN=Cc1ccc(O)cc1O,SH-SY5Y,MTT,24 h,IC50,89.2 µM
CC(Oc1ccc(Cl)cc1Cl)C(=O)NC(c1ccc(F)cc1)C1CCC1 (centres unmarked),CHO,LDH,,CC50,> 100 µM
C#CCN[C@@H]1CCc2ccccc21,SH-SY5Y,MTT,24 h,IC50,> 500 µM
